From publication PMC7551138 (Alzheimer's & Dementia : Translational Research & Clinical …, 2020)

What was measured:
healthy elderly subjects = test: Monitoring of treatment‐emergent adverse events; type: in vivo, human; settings: 16 mg oral, single dose; within 24 hours after administration
Outline: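 Randomised, double-blind, placebo-controlled trial in healthy subjects aged ≥65 (n=48; 12 active:4 placebo per cohort, placebos pooled). Intranasal test compound 5.5, 11 or 22 mg or 0.9% NaCl b.i.d. for 7 days, 6 h between doses. The 11 mg active subjects later got one open-label oral 16 mg dose of the parent drug. Safety was tracked by TEAEs, nasal examination, vital signs, ECG and safety bloods.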

[1] = 4 mg/kg in mice; cited from earlier work

COc1ccc2c3c1O[C@H]1C[C@@H](O)C=C[C@@]31CCN(C)C2 [galantamine, reference compound]
TEAEs within 24 hours: All gastrointestinal disorders (healthy elderly subjects): 8 (66.7) number of subjects (percentage
TEAEs within 24 hours: Any events (healthy elderly subjects): 10 (83.3) number of subjects (percentage
TEAEs within 24 hours: Diarrhea (healthy elderly subjects): 1 (8.3) number of subjects (percentage
TEAEs within 24 hours: Nausea (healthy elderly subjects): 5 (41.7) number of subjects (percentage
TEAEs within 24 hours: Vomiting (healthy elderly subjects): 5 (41.7) number of subjects (percentage
brain‐to‐blood ratio [1]: 2.1
